Data set [1] is described as follows: Area under the curve after intravenous administration at a dose of 5 umol/kg. The data set is classed as ADME. To be noted: in vivo. In a few lines:
(§1)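 Male Sprague-Dawley rats, iv dosing. Blood sampled at intervals up to 12 h, plasma drug levels by GC/MS with internal standard and a 2–1000 pmol/mL standard curve in blank blood. AUC from total area of concentration–time curve; iv n = 3 (table values SEM, n = 4–6).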

The species entered for data set [2] is Rattus norvegicus. The experiment in a line: The concentration yielding a half maximal decrease of the 5-HTP was determined in rat brain hemispheres. The data set is classed as functional.
Data set [3] is filed under the species Rattus norvegicus. The experiment in a line: Log concentration to inhibit DOPA accumulation was determined in rat brain striatum. Format: functional. An outline of the steps:
(§2)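 Reserpine-pretreated (5 mg/kg sc, 18 h) male Sprague-Dawley rats, 200–300 g; compounds in saline given sc. DOPA and 5-HTP in limbic system, striatum and hemispheres measured by HPLC with electrochemical detection. Dose–response curves of 4–6 doses (n = 4) per area, fitted to variable-slope sigmoid on log data to give ED50.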

Data set [4] can be described thus: Half life in plasma after administration of 5 umol/kg dose intravenously. The data set is classed as ADME, organism-based. To be noted: iv. An outline of the steps:
as §1

The species named for data set [5] is Rattus norvegicus. Briefly: The concentration yielding a half maximal decrease of the DOPA was determined in rat brain hemispheres. The data set is classed as functional.
A short description of data set [6]: Maximum concentration in plasma after administration of 40 umol/kg dose perorally. Format: ADME, organism-based. Also noted: dose 40 umol/kg, route oral. To be noted: po. In a few lines: (§3)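 Male Sprague-Dawley rats starved 18 h, dosed orally. Blood samples over up to 12 h, drug quantified by GC/MS against internal standard (2–1000 pmol/mL standard curve). Cmax read from concentration–time curve; SEM, n = 4–6.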

A short description of data set [7]: Maximum concentration in plasma after administration of 5 umol/kg dose intravenously. Details: dose 5 umol/kg, route intravenous. To be noted: iv. The data set is classed as ADME, organism-based. In a few lines:
as §1

For data set [8], the species on record is Rattus norvegicus. The experiment in a line: Log concentration to inhibit 5-HTP accumulation was determined in rat limbic system. The data set is classed as functional. In a few lines:
as §2

The species entered for data set [9] is Rattus norvegicus. Briefly: The concentration yielding a half maximal decrease of the 5-HTP was determined in rat brain striatum. Format: functional.
In data set [10] the test system is Rattus norvegicus. Briefly: Motor activity was measured by motility testing on injecting the compound subcutaneously into rats at the dose of 12.5 umol/kg. Format: functional. An outline of the steps:
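Rats given reserpine 5 mg/kg sc 18 h beforehand, then test compound sc in neck (n = 4). Placed singly in photocell motility meters straight after dosing; counts recorded for 30 min, gross behaviour observed throughout. Value as counts/30 min with SEM.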

Data set [11] is filed under the species Rattus norvegicus. Briefly: The concentration yielding a half maximal decrease of the 5-HTP was determined in rat limbic system. The data set is classed as functional.
Data set [12] concerns the target T1, 5-hydroxytryptamine receptor 1A (Rattus norvegicus, UniProt P19327).
T1 sequence (P19327 whole entry): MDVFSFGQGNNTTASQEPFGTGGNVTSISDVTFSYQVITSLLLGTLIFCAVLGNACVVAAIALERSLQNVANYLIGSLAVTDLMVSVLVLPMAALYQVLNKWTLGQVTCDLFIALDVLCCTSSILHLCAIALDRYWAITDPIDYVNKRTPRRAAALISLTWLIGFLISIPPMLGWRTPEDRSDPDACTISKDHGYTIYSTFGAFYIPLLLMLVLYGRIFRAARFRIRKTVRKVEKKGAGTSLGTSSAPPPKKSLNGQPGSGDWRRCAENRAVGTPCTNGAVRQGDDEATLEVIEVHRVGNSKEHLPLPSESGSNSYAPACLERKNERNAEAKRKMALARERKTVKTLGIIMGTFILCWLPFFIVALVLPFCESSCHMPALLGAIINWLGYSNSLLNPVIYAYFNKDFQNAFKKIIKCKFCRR
The experiment in a line: Displacement of the radioligand [3H]8-OH-DPAT from 5-hydroxytryptamine 1A receptor. In a few lines:
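Rat whole brain minus brain stem and cerebellum, washed membranes in 50 mM Tris pH 8.0 with 120 mM NaCl, 4 mM CaCl2, 4 mM MgCl2, 10 μM pargyline. Nonspecific with 10 μM 5-HT. IC50 by semilog linear regression, Ki via Cheng–Prusoff; 3–7 experiments, triplicates.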

The species named for data set [13] is Rattus norvegicus. Briefly: Log concentration to inhibit DOPA accumulation was determined in rat limbic system. The data set is classed as functional. An outline of the steps: as §2
Data set [14] is described as follows: Bioavailability in rats after 2 mg/kg (i.v.) and 10 mg/kg (p.o.) administration. The conditions noted are these: rat, in vivo, po. The data set is classed as ADME, organism-based.
Data set [15] is filed under the species Rattus norvegicus. The experiment in a line: The concentration yielding a half maximal decrease of the DOPA was determined in rat brain striatum. Format: functional.
The species entered for data set [16] is Rattus norvegicus. The experiment in a line: Log concentration to inhibit 5-HTP accumulation was determined in rat brain striatum. Format: functional. In a few lines:
as §2

The species entered for data set [17] is Rattus norvegicus. The experiment in a line: Log concentration to inhibit DOPA accumulation was determined in rat brain hemispheres. The data set is classed as functional. In a few lines:
as §2

Data set [18] addresses D(2) dopamine receptor (Rattus norvegicus, UniProt P61169). Briefly: Displacement of the radioligand [3H]spiperone from D2 receptor. In a few lines:
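Rat striatal membranes in 50 mM potassium phosphate buffer, incubated with 0.5 nM [3H]spiperone (3 mg tissue) 10 min at 37 °C. Nonspecific binding defined with 10 μM 6,7-ADTN. IC50 converted to Ki by Cheng–Prusoff; 3–7 experiments, each concentration in triplicate.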

The nature of data set [19]: Time taken to reach maximum concentration after administration of 5 umol/kg dose intravenously. The data set is classed as ADME, organism-based. To be noted: in vivo, iv. In a few lines:
(§4)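 Male Sprague-Dawley rats, starved 18 h for the oral arm, dosed iv or po. Blood sampled at intervals up to 12 h. Compound measured by GC/mass spectrometry against an internal standard, with a standard curve over 2–1000 pmol/mL in blank blood. tmax read from concentration–time curves, n = 4–6.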

The nature of data set [20]: Time taken to reach maximum concentration after administration of 40 umol/kg dose perorally. The data set is classed as ADME, organism-based. To be noted: in vivo, po. In a few lines:
as §4

For data set [21], the species on record is Rattus norvegicus. Briefly: Log concentration to inhibit 5-HTP accumulation was determined in rat brain hemispheres. The data set is classed as functional. An outline of the steps: as §2
The species named for data set [22] is Rattus norvegicus. The experiment in a line: The concentration yielding a half maximal decrease of the DOPA was determined in rat limbic system. Format: functional.
Data set [23] can be described thus: Area under the curve after intravenous administration at a dose of 4 umol/kg. Format: ADME. To be noted: in vivo. An outline of the steps:
as §1

A short description of data set [24]: Maximum concentration in plasma after administration of 4 umol/kg dose intravenously. The data set is classed as ADME, organism-based. Details: dose 4 umol/kg, route intravenous. The conditions noted are these: iv. In a few lines:
as §1

Data set [25] deals with Rattus norvegicus. Briefly: The concentration yielding a half maximal decrease of the DOPA was determined in rat brain hemispheres; Inactive at 12.5 umol/kg. Format: functional, organism-based. In a few lines: as §2
Data set [26] is described as follows: Time taken to reach maximum concentration after administration of 10 umol/kg dose perorally. The data set is classed as ADME, organism-based. To be noted: in vivo, po. An outline of the steps:
as §4

The nature of data set [27]: Bioavailability in rat (dose 10 uM/kg). The data set is classed as ADME, organism-based. To be noted: in vivo. In a few lines:
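Male Sprague-Dawley rats; oral group starved 18 h, compared with iv dosing. Blood sampled up to 12 h, levels by GC/MS. Absolute oral availability F (po/iv) from ratio of AUCs of blood concentration–time curves, po n = 5, iv n = 3.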

Data set [28] deals with Rattus norvegicus. The experiment in a line: Ratio of the 5HTP-accumulation decrease in limbic regions after sc to that of po administration at 10 umol/kg. Format: functional, Limbic system.
The species entered for data set [29] is Rattus norvegicus. Briefly: The concentration yielding a half maximal decrease of the DOPA was determined in rat limbic system. Format: functional.
Data set [30] can be described thus: Half life in plasma after administration of 4 umol/kg dose intravenously. The data set is classed as ADME, organism-based. The conditions noted are these: iv. An outline of the steps: as §1
For data set [31], the species on record is Rattus norvegicus. Briefly: The concentration yielding a half maximal decrease of the DOPA was determined in rat brain striatum. Format: functional. An outline of the steps:
as §2

A short description of data set [32]: Maximum concentration in plasma after administration of 10 umol/kg dose perorally. The data set is classed as ADME, organism-based. Also noted: dose 10 umol/kg, route oral. The conditions noted are these: po. An outline of the steps:
as §3

Data set [33] in a line: Time taken to reach maximum concentration after administration of 4 umol/kg dose intravenously. The data set is classed as ADME, organism-based. To be noted: in vivo, iv. In a few lines: as §4
For data set [34], the species on record is Rattus norvegicus. Briefly: The concentration yielding a half maximal decrease of the DOPA was determined in rat limbic system. pED50 values in parenthesis. The data set is classed as functional.
Data set [35] has as its system Rattus norvegicus. Briefly: The concentration yielding a half maximal decrease of the DOPA was determined in rat brain hemispheres; inactive at 11 umol/kg. Format: functional, organism-based. In a few lines: as §2
Data set [36] has as its system Rattus norvegicus. Briefly: The concentration yielding a half maximal decrease of the 5-HTP was determined in rat brain striatum; inactive at 11 umol/kg. The data set is classed as functional, organism-based. An outline of the steps:
as §2

Data set [37] deals with Rattus norvegicus. Briefly: The concentration yielding a half maximal decrease of the 5-HTP was determined in rat limbic system; inactive at 11 umol/kg. Format: functional, organism-based. An outline of the steps: as §2
Data set [38] deals with Rattus norvegicus. Briefly: Motor activity was measured by motility testing on injecting the compound subcutaneously into rats at the dose of 0.02 umol/kg (1a) and 3.5 umol/kg (1b).
For data set [39], the system named is Rattus norvegicus. The experiment in a line: The concentration yielding a half maximal decrease of the 5-HTP was determined in rat brain hemispheres; inactive at 11 umol/kg. The data set is classed as functional, organism-based. In a few lines: as §2
The species entered for data set [40] is Rattus norvegicus. The experiment in a line: The concentration yielding a half maximal decrease of the DOPA was determined in rat brain striatum. pED50 values in parenthesis. Format: functional.

The source made the active and inactive calls.

The text below walks through data of ChEMBL document CHEMBL1127349, “6,7,8,9-Tetrahydro-N,N-di-n-propyl-3H-benzindol-8-amines. Derivatives as potent and orally active serotonin 5-HT1A receptor agonists” (J Med Chem, 1994).

Sequence of D(2) dopamine receptor (P61169 whole entry): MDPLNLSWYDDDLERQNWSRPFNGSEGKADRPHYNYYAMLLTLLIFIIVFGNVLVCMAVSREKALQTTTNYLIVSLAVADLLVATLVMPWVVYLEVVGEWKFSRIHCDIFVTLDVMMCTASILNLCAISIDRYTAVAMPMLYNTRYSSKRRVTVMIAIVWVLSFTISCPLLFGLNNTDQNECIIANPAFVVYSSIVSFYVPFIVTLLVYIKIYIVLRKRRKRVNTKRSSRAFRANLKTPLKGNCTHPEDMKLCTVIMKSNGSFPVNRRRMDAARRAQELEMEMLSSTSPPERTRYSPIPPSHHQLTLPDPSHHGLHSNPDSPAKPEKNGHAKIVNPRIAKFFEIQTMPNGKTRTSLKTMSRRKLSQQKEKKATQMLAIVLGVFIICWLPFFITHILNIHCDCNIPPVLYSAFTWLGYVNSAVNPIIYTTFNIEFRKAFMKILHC

In the case of `CCCN(CCC)C1CCc2ccc3[nH]cc(C#N)c3c2C1` (stereo not given), the AUC in [1] came to 1115 pM/kg. Moreover, the ED50 in [2] turned out to be 0.45 µmol/kg; in [5], 5.2 µmol/kg; in data set [9] it was 0.22 µmol/kg; in data set [11], 0.17 µmol/kg; in [15], 3.2 µmol/kg; in data set [22], 1.05 µmol/kg. The pED50 is 5.49 in data set [3]; 6.77 in data set [8]; 5.98 in data set [13]; 6.65 in data set [16]; 5.29 in [17]; 6.35 in data set [21]. The molecule further gave a half-life in data set [4] of 1.5 h. In addition, the results for the Cmax in data set [6] and in data set [7] were 1500 nM and 1730 nM, respectively. This molecule registered an Activity in data set [10] of 317 Counts 30min-1. Also, the Ki in [12] stood at 1.8 nM; in data set [18], 439 nM. This molecule also showed a bioavailability in data set [14] of 54%. The Tmax was 2 min in data set [19] and 2.25 h in data set [20].
Molecule `CCCN(CCC)[C@@H]1CCc2ccc3[nH]c(C#N)cc3c2C1` [U-92,016-A] came in with an AUC in [23] of 1817 pM/kg. For the same molecule, the Cmax in [24] is 2570 nM; in data set [32], 1120 nM. Moreover, the ED50 entry in [25] was “inactive”. In addition, the ED50 is 0.28 µmol/kg in data set [2]; 55% in [28]; 2.01 µmol/kg in data set [29]; 0.079 µmol/kg in data set [9]; 0.21 µmol/kg in data set [11]; 3.36 µmol/kg in data set [31]. In addition, the pED50 in data set [3] worked out at 5.47; in [8], 6.67; in data set [13] it was 5.69; in data set [16], 7.1; in data set [21], 6.56. The Tmax is 1.25 h in [26] and 4 min in data set [33]. Moreover, the bioavailability in data set [27] was found to be 63%. This molecule also gave a half-life in [30] of 1.5 h. For the same molecule, the Activity in [10] came out at 194 Counts 30min-1. In addition, affinity in [18] was put at a Ki of 538 nM.
In the case of `CCCN(CCC)C1CCc2ccc(O)cc2C1` (stereo not given), the results for the ED50 in data set [34] and in [40] were 0.027 µmol/kg and 0.03 µmol/kg, respectively. The ED50 result in data set [35], in data set [36], in [37] and in data set [39] was “inactive” in each case. The molecule also yielded a Counts/30 min in [38] of 170.

As usually defined, the half-life is the time needed for the level to fall by half in the phase considered. A high value points to slow decline. The term Cmax denotes the highest concentration seen after dosing. For orientation: Ki means the dissociation constant of the complex between target and ligand, obtained from inhibition or displacement. By bioavailability is commonly meant dose-corrected exposure relative to a reference, in per cent. The low end stands for poor availability, the high end for good availability. By Tmax is commonly meant the time at which the peak concentration occurs.
